Among the data in PubChem BioAssay are outcome and potentiation values, retold here.

The source made the active and inactive calls.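 The calls were made as follows, unless noted: active = mean duplicate potentiation above the buffer control mean plus 5 SD of buffer wells; inactive = the rest.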

Assay [1] is described as follows: thallium flux activation in parental CHO cells, counter-screen for KCNQ1 potentiator project (AID 493006;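 active = duplicate-averaged activation above buffer control mean plus 5 SD of those controls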). To be noted: parental CHO-K1 cells, FluxOR thallium flux, at 10 µM; hits give high values. The procedure, abridged:
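Assay system: Untransfected host CHO-K1 cells with FluxOR thallium dye | Probe or stimulus: Potassium/thallium depolarization pulse | Schedule: Overnight 37 °C plating, 90 min RT dye, 20 min compound | Detection: Kinetic thallium-flux fluorescence | Read-out: Max-minus-min fluorescence over baseline, percent of buffer-to-R-L3 span | Benchmarks: Low control buffer, high control R-L3 activator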
(The purpose of a counterscreen is to sort out artefacts and off-target activity.)

Assay [2] addresses Potassium voltage-gated channel subfamily KQT member 1 (Homo sapiens) (UniProt P51787). Briefly: KCNQ1 potassium channel potentiators, confirmation, FluxOR thallium flux, CHO cells, duplicates (AID 493007;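 active = potentiation averaged over duplicate wells exceeding buffer-only control mean by more than 3 SD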;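 as to outcome: cells depolarized by a potassium plus thallium sulfate stimulus after compound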). To be noted: KCNQ1 cell line, FluxOR thallium flux fluorescence, at 10 µM; hits give high values, % of reference activator effect, buffer zero. The gist of the method:
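Material: KCNQ1-expressing CHO cell line; Incubation: FluxOR dye loading 90 min, compound exposure 20 min, room temperature; Detection: FluxOR Tl+ flux fluorescence, 10 s baseline plus 110 s recording; Read-out: percent activation between buffer and R-L3 responses; Control set: buffer-only wells as 0% and R-L3 activator as 100%; Replication: duplicate wells per compound.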

Assay [3] concerns the target Potassium voltage-gated channel subfamily KQT member 2 (Rattus norvegicus) (UniProt O88943). The assay can be described thus: rat KCNQ2 channel potentiation, selectivity assay for KCNQ1 potentiator project, KCNQ2-CHO-K1 cells (AID 493009).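 Also: assay conditions were tuned for KCNQ1 rather than KCNQ2 modulators; signal is max minus min fluorescence divided by baseline after thallium stimulus.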 To be noted: FluxOR thallium flux fluorescence, at 10 µM; hits give high values, scaled: buffer 0, activator control 100.
In assay [4] the target is Potassium voltage-gated channel subfamily KQT member 1 (Homo sapiens) (UniProt P51787). The assay can be described thus: KCNQ1 channel current potentiators, confirmation, orthogonal assay for KCNQ1 potentiator project, IonWorks patch clamp, KCNQ1-CHO cells (AID 493184;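 active = current rise at least 3 SD above the untreated control mean in each of two repeat wells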). The following applies: automated patch clamp current, at 10 µM; hits give high values. The gist of the method:
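assay system = KCNQ1-expressing CHO cells | medium = external bath solution at pH 7.4 | probe or stimulus = 2,000 ms depolarization, -90 to +40 mV | compound dosing = 10 µM final, single point | measured by = automated voltage clamp, amphotericin B perforated patch | measure = percent current increase versus pre-compound level | replication = duplicates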

The target of assay [5] is Potassium voltage-gated channel subfamily E member 1 (Homo sapiens) + Potassium voltage-gated channel subfamily KQT member 1 (Homo sapiens) (UniProt P15382+P51787). The assay can be described thus: KCNQ1/KCNE1 complex potentiators, confirmation, selectivity assay for KCNQ1 potentiator project, thallium flux, CHO-K1 KCNQ1/E1 cells (AID 493186;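 active = mean duplicate activation above the buffer control mean plus 5 SD of those controls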). The following applies: FluxOR thallium flux, at 10 µM; hits give high values. The procedure, abridged: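 Test system – CHO-K1 cells with KCNQ1/E1 · Measured by – FluxOR Tl+ flux fluorescence, kinetic read · Controls – buffer low control, R-L3 high control · Times – dye 90 min, compound 20 min, room temperature · Replication – duplicate wells per compound · Doses – one test concentration · Evaluation – fluorescence rise relative to baseline, as percent of R-L3 response above buffer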
Chain of Potassium voltage-gated channel subfamily E member 1 (Homo sapiens) + Potassium voltage-gated channel subfamily KQT member 1 (Homo sapiens) (P51787 whole entry, looked up): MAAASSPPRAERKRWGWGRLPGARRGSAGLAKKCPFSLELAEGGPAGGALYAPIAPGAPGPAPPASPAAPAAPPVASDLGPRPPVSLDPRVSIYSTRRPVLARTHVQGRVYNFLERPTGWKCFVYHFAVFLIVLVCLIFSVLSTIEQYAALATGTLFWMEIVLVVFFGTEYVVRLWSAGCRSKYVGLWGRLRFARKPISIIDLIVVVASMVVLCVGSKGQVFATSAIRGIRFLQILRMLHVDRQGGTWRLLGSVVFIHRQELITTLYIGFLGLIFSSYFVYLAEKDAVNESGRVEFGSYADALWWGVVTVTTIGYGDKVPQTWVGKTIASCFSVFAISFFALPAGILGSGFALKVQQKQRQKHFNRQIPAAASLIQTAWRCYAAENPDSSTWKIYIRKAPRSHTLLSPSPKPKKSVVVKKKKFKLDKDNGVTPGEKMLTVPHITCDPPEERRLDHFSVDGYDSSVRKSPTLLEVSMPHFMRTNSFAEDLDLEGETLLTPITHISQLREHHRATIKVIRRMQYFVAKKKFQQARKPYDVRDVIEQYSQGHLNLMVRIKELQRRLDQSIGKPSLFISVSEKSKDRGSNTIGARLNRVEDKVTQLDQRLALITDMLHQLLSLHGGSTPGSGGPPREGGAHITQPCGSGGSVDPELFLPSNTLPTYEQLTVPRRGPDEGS

Chain of Potassium voltage-gated channel subfamily KQT member 1 (Homo sapiens) (P51787 whole entry, looked up): as above
Chain of Potassium voltage-gated channel subfamily KQT member 2 (Rattus norvegicus) (O88943 whole entry, looked up): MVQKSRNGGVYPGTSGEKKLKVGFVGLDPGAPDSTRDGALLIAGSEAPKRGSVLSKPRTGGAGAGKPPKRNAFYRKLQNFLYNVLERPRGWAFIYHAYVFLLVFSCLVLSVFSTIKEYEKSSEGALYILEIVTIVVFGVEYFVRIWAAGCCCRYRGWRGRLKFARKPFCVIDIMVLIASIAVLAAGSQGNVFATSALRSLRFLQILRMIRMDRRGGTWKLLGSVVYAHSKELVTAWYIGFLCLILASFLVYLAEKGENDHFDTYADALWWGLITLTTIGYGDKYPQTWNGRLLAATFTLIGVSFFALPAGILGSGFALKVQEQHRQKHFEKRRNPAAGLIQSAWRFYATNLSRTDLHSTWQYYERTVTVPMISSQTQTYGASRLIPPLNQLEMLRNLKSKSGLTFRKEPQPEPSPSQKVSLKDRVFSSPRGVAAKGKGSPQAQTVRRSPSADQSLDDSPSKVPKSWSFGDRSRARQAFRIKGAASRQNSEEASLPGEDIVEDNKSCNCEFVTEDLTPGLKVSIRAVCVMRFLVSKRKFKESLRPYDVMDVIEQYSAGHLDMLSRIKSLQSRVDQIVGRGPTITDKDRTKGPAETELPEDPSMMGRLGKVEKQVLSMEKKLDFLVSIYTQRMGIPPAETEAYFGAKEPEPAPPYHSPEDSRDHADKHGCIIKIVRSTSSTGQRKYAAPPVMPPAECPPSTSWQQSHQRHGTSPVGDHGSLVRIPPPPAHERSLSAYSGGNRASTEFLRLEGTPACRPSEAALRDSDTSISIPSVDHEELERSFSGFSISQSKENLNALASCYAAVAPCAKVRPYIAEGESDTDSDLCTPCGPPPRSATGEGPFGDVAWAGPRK

For `O=C(NC(=S)Nc1cccc(Cl)c1)c1cncc(Br)c1`, the outcome in assay [1], in assay [2], in assay [3], in assay [4] and in assay [5] was inactive.

Consider `COc1cc2c(cc1NC(=O)CSc1nnc(COc3ccc(Cl)cc3)n1C)oc1ccccc12`, for which the outcome in assay [1], in assay [3], in assay [4] and in assay [5] was inactive. The potentiation in assay [2] was 49.5% (active).

Regarding `Cc1onc(-c2ccccc2)c1C(=O)NC(=S)NNC(=O)c1ccccc1O`, the result in assay [1], in assay [3], in assay [4] and in assay [5] was inactive. In addition, the potentiation in assay [2] is 17.5% (active).

For `Cn1cccc1/C=N/n1c(-c2ccc(Cl)cc2Cl)n[nH]c1=S`, the result in assay [1], in assay [2], in assay [3], in assay [4] and in assay [5] was inactive.

For the compound `OCCN1CCN(c2nc(-c3ccccc3)nc3c2oc2ccccc23)CC1`, the outcome in assay [1], in assay [2], in assay [3], in assay [4] and in assay [5] was inactive.

Consider `CC(=O)/C=C/c1ccc2ccccc2n1`, for which the outcome in assay [1], in assay [2], in assay [3], in assay [4] and in assay [5] was inactive.

Regarding `O=C(NCc1ccccc1)c1ccc2c(c1)C(=O)N(Cc1cccnc1)C2=O`, the result in assay [1], in assay [3], in assay [4] and in assay [5] was inactive. In addition, in assay [2], the potentiation is 17.5% (active).

Regarding `O=C(CN(CCO)c1ccccc1)Nc1cccc(S(=O)(=O)N2CCCC2)c1`, the result in assay [1], in assay [3], in assay [4] and in assay [5] was inactive. Moreover, the potentiation in assay [2] is 22.5% (active).

With `COc1ccc(C(=O)/C=C/C(=O)N(CC(=O)NC2CCCCC2)Cc2ccccc2)c(O)c1`, the result in assay [1], in assay [3], in assay [4] and in assay [5] was inactive. The potentiation in assay [2] was 25% (active).

Turning to `CCC1(CC)Cc2ccccc2-c2[nH]c(=S)[nH]c(=O)c21`, the result in assay [1], in assay [2], in assay [3], in assay [4] and in assay [5] was inactive.

For `NNc1nc2c(F)cc(F)cc2s1`, the outcome in assay [1], in assay [2], in assay [3], in assay [4] and in assay [5] was inactive.

Consider `C=CCn1c(=S)[nH]c2cc(-c3ccccc3)sc2c1=O`, for which the outcome in assay [1], in assay [2], in assay [3], in assay [4] and in assay [5] was inactive.

As to `O=C(N/N=C/c1ccc([N+](=O)[O-])o1)c1sc2ccccc2c1Cl`, the outcome in assay [1], in assay [2], in assay [3], in assay [4] and in assay [5] was inactive.

On to `CCn1c(=S)sc2nc(C)sc21`, for which the outcome in assay [1], in assay [2], in assay [3], in assay [4] and in assay [5] was inactive.

Regarding `O=C1CCCCCN1Sc1ccccc1`, the outcome in assay [1], in assay [3], in assay [4] and in assay [5] was inactive. Besides, in assay [2], the potentiation is 18.5% (active).

On to `O=c1cc2c(nn1Cc1c(Cl)cccc1Cl)-c1ccccc1CC2`, for which the outcome in assay [1], in assay [3], in assay [4] and in assay [5] was inactive. For the same compound, in assay [2], the potentiation is 24% (active).

With `CC(C)Oc1cccc(C(=O)NC(=S)N2CCN(c3ccc(C(F)(F)F)cc3[N+](=O)[O-])CC2)c1`, the result in assay [1], in assay [4] and in assay [5] was inactive. Moreover, the potentiation in assay [2] is 35.5% (active); in assay [3] it was 144% (active).

In the case of `CN(C)CCNc1ncnc2c1sc1nc(N3CCOCC3)c3c(c12)CC(C)(C)SC3`, the result in assay [1], in assay [2], in assay [3], in assay [4] and in assay [5] was inactive.

Take `OCCNCc1cc(Br)ccc1OCc1ccccc1Cl`: the result in assay [1], in assay [2], in assay [3], in assay [4] and in assay [5] was inactive.

On to `C/C(=N\Nc1nc(C)c(C)s1)c1ccc([N+](=O)[O-])cc1`, for which the outcome in assay [1], in assay [4] and in assay [5] was inactive. Further, the potentiation in assay [2] is 43% (active); in assay [3] it was 150% (active).

As for `O=C(N/N=C/c1ccc2cccc(OCc3ccccc3)c2n1)c1ccc(Br)cc1`, the result in assay [1], in assay [3], in assay [4] and in assay [5] was inactive. Moreover, the potentiation in assay [2] was 23% (active).

As to `CC(=O)Nc1ccc(/C=N/NC(=O)c2cccc(S(=O)(=O)N3CCOCC3)c2)cc1`, the result in assay [1], in assay [2], in assay [3], in assay [4] and in assay [5] was inactive.

As to `Cc1ccsc1/C=N\NC(=O)c1n[nH]c2c1CCC2`, the outcome in assay [1], in assay [2], in assay [3], in assay [4] and in assay [5] was inactive.

Consider `COc1ccc(-n2ccnc(SCC(=O)NC3CCCC3)c2=O)cc1OC`, for which the result in assay [1], in assay [2], in assay [3], in assay [4] and in assay [5] was inactive.

Turning to `COCCn1c(C)cc(C(=O)COC(=O)c2ccc([N+](=O)[O-])o2)c1C`, the outcome in assay [1], in assay [3], in assay [4] and in assay [5] was inactive. Further, the potentiation in assay [2] is 22.5% (active).

For `CCCCn1c(=O)[nH]c(=O)c2c1nc(Cn1ncc(Cl)c(Cl)c1=O)n2CCC`, the outcome in assay [1], in assay [2], in assay [3], in assay [4] and in assay [5] was inactive.

Regarding `O=C(Nc1nc2c(Br)cc(Br)cc2c(=O)s1)c1ccco1`, the outcome in assay [1], in assay [2], in assay [3], in assay [4] and in assay [5] was inactive.

In the case of `S=C(NCCc1ccccc1)N1CCn2cccc2C1c1cccnc1` (stereo not given), the outcome in assay [1], in assay [3], in assay [4] and in assay [5] was inactive. The potentiation in assay [2] was 18.5% (active).
